Each block holds one compound with its values, some of them ahead of it. The source made the active and inactive calls. The rule behind the calls is not given here.
Legend:
[1] = target: T1, Amyloid-beta precursor protein (Homo sapiens, UniProt P05067); assay: Displacement of [125I]IMPY from amyloid beta (1 to 40) (unknown origin) after 2 hrs by gamma counting analysis
Outline: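 Incubation was 2 h at 37 °C. Bound and free fractions were separated by filtration through GF/B filters, followed by ice-cold PBS washes and counting. IC50 came from displacement curves of three independent experiments, done in duplicate. Ki was obtained by Cheng-Prusoff.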

Lung [2] = assay: Biodistribution in ICR mouse lung at 2 uCi, iv measured at 30 mins by gamma counting analysis; format: ADME, organism-based; conditions: in vivo, 0.5 h
Outline: (§1)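 The radioiodinated ligand was given intravenously to normal ICR mice, n=5 per time point. Mice were euthanized at 2, 10, 30, 60 and 120 min, and organs were removed and weighed. Radioactivity was gamma counted. %ID/g was calculated as counts per gram of tissue divided by counts of 1% of the injected dose, taken from a 100-fold diluted aliquot.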

Brain [3] = assay: Ratio of drug level in ICR mouse brain measured at 60 mins to drug level in ICR mouse brain measured at 2 mins; format: ADME; conditions: in vivo
Outline: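 Brain uptake (%ID/g) at 60 min was divided by uptake at 2 min after intravenous injection into normal ICR mice, n=5 per time point. Brain radioactivity was gamma counted and normalised to a 1% injected-dose standard.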

Blood [4] = assay: Biodistribution in ICR mouse blood at 2 uCi, iv measured at 10 mins by gamma counting analysis; format: ADME, organism-based; conditions: in vivo; outline: as §1
Heart [5] = assay: Biodistribution in ICR mouse heart at 2 uCi, iv measured at 2 mins by gamma counting analysis; format: ADME, organism-based; conditions: in vivo; outline: as §1
Brain [6] = assay: Biodistribution in ICR mouse brain at 2 uCi, iv measured at 1 hr by gamma counting analysis; format: ADME, organism-based; conditions: in vivo; outline: as §1
Brain [7] = assay: Biodistribution in ICR mouse brain at 2 uCi, iv measured at 30 mins by gamma counting analysis; format: ADME, organism-based; conditions: in vivo, 0.5 h; outline: as §1
Heart [8] = assay: Biodistribution in ICR mouse heart at 2 uCi, iv measured at 30 mins by gamma counting analysis; format: ADME, organism-based; conditions: in vivo, 0.5 h; outline: as §1
Heart [9] = assay: Biodistribution in ICR mouse heart at 2 uCi, iv measured at 10 mins by gamma counting analysis; format: ADME, organism-based; conditions: in vivo; outline: as §1
Blood [10] = assay: Biodistribution in ICR mouse blood at 2 uCi, iv measured at 2 hrs by gamma counting analysis; format: ADME, organism-based; conditions: in vivo; outline: as §1
Liver [11] = assay: Biodistribution in ICR mouse liver at 2 uCi, iv measured at 10 mins by gamma counting analysis; format: ADME, organism-based; conditions: in vivo; outline: as §1
Liver [12] = assay: Biodistribution in ICR mouse liver at 2 uCi, iv measured at 2 hrs by gamma counting analysis; format: ADME, organism-based; conditions: in vivo; outline: as §1
Lung [13] = assay: Biodistribution in ICR mouse lung at 2 uCi, iv measured at 2 hrs by gamma counting analysis; format: ADME, organism-based; conditions: in vivo; outline: as §1
Spleen [14] = assay: Biodistribution in ICR mouse spleen at 2 uCi, iv measured at 2 mins by gamma counting analysis; format: ADME, organism-based; conditions: in vivo; outline: as §1
Kidney [15] = assay: Biodistribution in ICR mouse kidney at 2 uCi, iv measured at 30 mins by gamma counting analysis; format: ADME, organism-based; conditions: in vivo, 0.5 h; outline: as §1
Kidney [16] = assay: Biodistribution in ICR mouse kidney at 2 uCi, iv measured at 10 mins by gamma counting analysis; format: ADME, organism-based; conditions: in vivo; outline: as §1
Liver [17] = assay: Biodistribution in ICR mouse liver at 2 uCi, iv measured at 30 mins by gamma counting analysis; format: ADME, organism-based; conditions: in vivo, 0.5 h; outline: as §1
Blood [18] = assay: Biodistribution in ICR mouse blood at 2 uCi, iv measured at 2 mins by gamma counting analysis; format: ADME, organism-based; conditions: in vivo; outline: as §1
Kidney [19] = assay: Biodistribution in ICR mouse kidney at 2 uCi, iv measured at 1 hr by gamma counting analysis; format: ADME, organism-based; conditions: in vivo; outline: as §1
Blood [20] = assay: Biodistribution in ICR mouse blood at 2 uCi, iv measured at 1 hr by gamma counting analysis; format: ADME, organism-based; conditions: in vivo; outline: as §1
Kidney [21] = assay: Biodistribution in ICR mouse kidney at 2 uCi, iv measured at 2 hrs by gamma counting analysis; format: ADME, organism-based; conditions: in vivo; outline: as §1
Spleen [22] = assay: Biodistribution in ICR mouse spleen at 2 uCi, iv measured at 10 mins by gamma counting analysis; format: ADME, organism-based; conditions: in vivo; outline: as §1
Lung [23] = assay: Biodistribution in ICR mouse lung at 2 uCi, iv measured at 10 mins by gamma counting analysis; format: ADME, organism-based; conditions: in vivo; outline: as §1
Blood [24] = assay: Biodistribution in ICR mouse blood at 2 uCi, iv measured at 30 mins by gamma counting analysis; format: ADME, organism-based; conditions: in vivo, 0.5 h; outline: as §1
Heart [25] = assay: Biodistribution in ICR mouse heart at 2 uCi, iv measured at 1 hr by gamma counting analysis; format: ADME, organism-based; conditions: in vivo; outline: as §1
Heart [26] = assay: Biodistribution in ICR mouse heart at 2 uCi, iv measured at 2 hrs by gamma counting analysis; format: ADME, organism-based; conditions: in vivo; outline: as §1
Kidney [27] = assay: Biodistribution in ICR mouse kidney at 2 uCi, iv measured at 2 mins by gamma counting analysis; format: ADME, organism-based; conditions: in vivo; outline: as §1
Lung [28] = assay: Biodistribution in ICR mouse lung at 2 uCi, iv measured at 1 hr by gamma counting analysis; format: ADME, organism-based; conditions: in vivo; outline: as §1
Spleen [29] = assay: Biodistribution in ICR mouse spleen at 2 uCi, iv measured at 30 mins by gamma counting analysis; format: ADME, organism-based; conditions: in vivo, 0.5 h; outline: as §1
Brain [30] = assay: Biodistribution in ICR mouse brain at 2 uCi, iv measured at 10 mins by gamma counting analysis; format: ADME, organism-based; conditions: in vivo; outline: as §1
Liver [31] = assay: Biodistribution in ICR mouse liver at 2 uCi, iv measured at 1 hr by gamma counting analysis; format: ADME, organism-based; conditions: in vivo; outline: as §1
Spleen [32] = assay: Biodistribution in ICR mouse spleen at 2 uCi, iv measured at 2 hrs by gamma counting analysis; format: ADME, organism-based; conditions: in vivo; outline: as §1
Lung [33] = assay: Biodistribution in ICR mouse lung at 2 uCi, iv measured at 2 mins by gamma counting analysis; format: ADME, organism-based; conditions: in vivo; outline: as §1
Brain [34] = assay: Biodistribution in ICR mouse brain at 2 uCi, iv measured at 2 mins by gamma counting analysis; format: ADME, organism-based; conditions: in vivo; outline: as §1
Liver [35] = assay: Biodistribution in ICR mouse liver at 2 uCi, iv measured at 2 mins by gamma counting analysis; format: ADME, organism-based; conditions: in vivo; outline: as §1
Brain [36] = assay: Biodistribution in ICR mouse brain at 2 uCi, iv measured at 2 hrs by gamma counting analysis; format: ADME, organism-based; conditions: in vivo; outline: as §1
Spleen [37] = assay: Biodistribution in ICR mouse spleen at 2 uCi, iv measured at 1 hr by gamma counting analysis; format: ADME, organism-based; conditions: in vivo; outline: as §1
[38] = target: T1, Amyloid-beta precursor protein; assay: Binding affinity to beta amyloid-containing senile plaques of Alzheimer's disease patient at 50 uM after 20 mins by thioflavin-S staining-based fluorescence microscopic analysis
Outline: (§2)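 Paraffin sections of postmortem AD brain were dewaxed in xylene, passed through graded ethanol, then rinsed in water and 0.01 M PBS at pH 7.4. Sections were immersed in cold ligand (50 in 30% EtOH/0.1 M PBS) for 20 min and differentiated in 50% EtOH for 10 min. Adjacent sections were stained with ThS (1%, 5 min) and differentiated in 70% EtOH. Sections were then PBS-washed, mounted in 80% glycerin and imaged by fluorescence microscopy.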

[39] = target: Microtubule-associated protein tau (Homo sapiens) (UniProt P10636); assay: Binding affinity to hyperphosphorylated tau protein-containing neurofibrillary tangles of Alzheimer's disease patient at 50 uM after 20 mins by thioflavin-S staining-based fluorescence microscopic analysis; outline: as §2
Microtubule-associated protein tau (Homo sapiens), sequence (P10636 whole entry): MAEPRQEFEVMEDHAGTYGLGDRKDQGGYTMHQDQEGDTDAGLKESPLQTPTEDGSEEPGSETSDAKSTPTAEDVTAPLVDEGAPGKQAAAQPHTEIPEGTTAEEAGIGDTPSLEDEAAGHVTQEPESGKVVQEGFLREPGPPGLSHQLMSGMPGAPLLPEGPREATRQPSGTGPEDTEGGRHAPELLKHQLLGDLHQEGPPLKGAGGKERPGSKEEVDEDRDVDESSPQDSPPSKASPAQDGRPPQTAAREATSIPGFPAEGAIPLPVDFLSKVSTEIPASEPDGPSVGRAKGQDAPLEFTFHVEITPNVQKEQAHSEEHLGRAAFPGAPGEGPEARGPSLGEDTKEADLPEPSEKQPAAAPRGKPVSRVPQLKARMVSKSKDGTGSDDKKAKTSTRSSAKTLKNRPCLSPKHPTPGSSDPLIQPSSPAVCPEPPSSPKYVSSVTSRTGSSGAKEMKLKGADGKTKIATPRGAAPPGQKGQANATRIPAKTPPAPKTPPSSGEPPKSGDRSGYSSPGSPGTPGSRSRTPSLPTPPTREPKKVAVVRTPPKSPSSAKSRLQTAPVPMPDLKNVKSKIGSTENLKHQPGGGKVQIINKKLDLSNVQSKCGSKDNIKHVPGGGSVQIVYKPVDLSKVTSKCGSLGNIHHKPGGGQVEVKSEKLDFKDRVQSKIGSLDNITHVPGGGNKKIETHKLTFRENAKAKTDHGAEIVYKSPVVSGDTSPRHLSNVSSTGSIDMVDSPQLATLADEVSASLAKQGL

T1 sequence (P05067 whole entry): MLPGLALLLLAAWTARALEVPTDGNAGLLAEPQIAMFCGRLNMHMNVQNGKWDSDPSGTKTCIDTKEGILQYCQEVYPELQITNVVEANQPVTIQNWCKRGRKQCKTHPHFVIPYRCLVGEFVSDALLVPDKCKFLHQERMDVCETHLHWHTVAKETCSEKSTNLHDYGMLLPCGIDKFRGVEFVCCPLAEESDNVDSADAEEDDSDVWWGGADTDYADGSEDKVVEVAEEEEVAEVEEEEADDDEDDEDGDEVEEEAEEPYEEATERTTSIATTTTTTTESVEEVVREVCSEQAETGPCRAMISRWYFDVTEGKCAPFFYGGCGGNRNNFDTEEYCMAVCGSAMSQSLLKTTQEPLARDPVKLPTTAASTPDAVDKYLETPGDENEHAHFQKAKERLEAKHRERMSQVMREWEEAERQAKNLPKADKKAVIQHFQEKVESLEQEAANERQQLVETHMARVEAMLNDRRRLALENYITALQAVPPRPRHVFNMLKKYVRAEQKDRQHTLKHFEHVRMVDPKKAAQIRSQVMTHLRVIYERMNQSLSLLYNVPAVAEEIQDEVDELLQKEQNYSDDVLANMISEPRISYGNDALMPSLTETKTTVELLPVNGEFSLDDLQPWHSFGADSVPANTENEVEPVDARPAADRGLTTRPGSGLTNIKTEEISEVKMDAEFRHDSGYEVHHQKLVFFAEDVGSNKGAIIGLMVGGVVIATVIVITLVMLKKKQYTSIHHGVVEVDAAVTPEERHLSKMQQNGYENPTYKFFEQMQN

Ki [1]: 104 nM
Compound: O=C1/C(=C/c2ccccc2)COc2ccc(Br)cc21

Ki [1]: 73.5 nM
Compound: COc1cccc(/C=C2\COc3ccc(Br)cc3C2=O)c1

Ki [1]: 39.2 nM
Compound: COc1cc(/C=C2\COc3ccc(Br)cc3C2=O)cc(OC)c1

Ki [1]: 25.5 nM
Compound: CN(C)c1ccc(/C=C2\COc3ccc(Br)cc3C2=O)cc1Br

Ki [1]: 54.2 nM
Compound: COc1ccc(/C=C2\COc3ccc(Br)cc3C2=O)cc1OC

Ki [1]: 432 nM
Compound: COc1cc(/C=C2\COc3ccc(Br)cc3C2=O)ccc1O

Drug uptake (Lung [2]): 2.29 % ID/g
Ratio (Brain [3]): 6.9%
Drug uptake (Blood [4]): 3.87 % ID/g
Drug uptake (Heart [5]): 4.46 % ID/g
Drug uptake (Brain [6]): 0.18 % ID/g
Drug uptake (Brain [7]): 0.32 % ID/g
Drug uptake (Heart [8]): 0.87 % ID/g
Drug uptake (Heart [9]): 1.87 % ID/g
Drug uptake (Blood [10]): 1.05 % ID/g
Drug uptake (Liver [11]): 4.71 % ID/g
Drug uptake (Liver [12]): 1.05 % ID/g
Drug uptake (Lung [13]): 0.73 % ID/g
Drug uptake (Spleen [14]): 2.54 % ID/g
Drug uptake (Kidney [15]): 3.36 % ID/g
Drug uptake (Kidney [16]): 10.88 % ID/g
Drug uptake (Liver [17]): 2.07 % ID/g
Drug uptake (Blood [18]): 8.35 % ID/g
Drug uptake (Kidney [19]): 1.42 % ID/g
Drug uptake (Blood [20]): 1.22 % ID/g
Drug uptake (Kidney [21]): 1 % ID/g
Drug uptake (Spleen [22]): 1.27 % ID/g
Drug uptake (Lung [23]): 4.87 % ID/g
Drug uptake (Blood [24]): 2.38 % ID/g
Drug uptake (Heart [25]): 0.49 % ID/g
Drug uptake (Heart [26]): 0.36 % ID/g
Drug uptake (Kidney [27]): 17.89 % ID/g
Drug uptake (Lung [28]): 0.99 % ID/g
Drug uptake (Spleen [29]): 0.7 % ID/g
Drug uptake (Brain [30]): 0.83 % ID/g
Drug uptake (Liver [31]): 1.23 % ID/g
Drug uptake (Spleen [32]): 0.35 % ID/g
Drug uptake (Lung [33]): 9.33 % ID/g
Drug uptake (Brain [34]): 2.61 % ID/g
Drug uptake (Liver [35]): 13.57 % ID/g
Drug uptake (Brain [36]): 0.1 % ID/g
Drug uptake (Spleen [37]): 0.4 % ID/g
Compound: CN(C)c1ccc(/C=C2\COc3ccc([125I])cc3C2=O)cc1

Ki [1]: 144 nM
Compound: O=C1/C(=C/c2ccc(Br)cc2)COc2ccc(Br)cc21

Ki [1]: 9.98 nM
Compound: COc1ccc(/C=C2\COc3ccc(Br)cc3C2=O)cc1

Ki [1]: 108 nM
Compound: O=C1/C(=C/c2ccc([N+](=O)[O-])cc2)COc2ccc(Br)cc21

Ki [1]: 63.6 nM
Compound: Nc1ccc(/C=C2\COc3ccc(Br)cc3C2=O)cc1

Activity [38]: Active
Activity [39]: inactive
Ki [1]: 9.1 nM
Compound: CN(C)c1ccc(/C=C2\COc3ccc(Br)cc3C2=O)cc1

Ki [1]: 103 nM
Compound: O=C1/C(=C/c2ccc(O)cc2)COc2ccc(Br)cc21

Source: ChEMBL document CHEMBL3124902, “Homoisoflavonoids as potential imaging agents for β-amyloid plaques in Alzheimer's disease” (Eur J Med Chem, 2014)
